Test results: ChEMBL document CHEMBL1128308, “Synthesis and antiinflammatory activity of certain 5,6,7,8-tetrahydroquinolines and related compounds” (J Med Chem, 1995)

What was measured:
[1] = molecular target: T1, Polyunsaturated fatty acid 5-lipoxygenase (Rattus norvegicus) (UniProt P12527); assay: Inhibition of 5-lipoxygenase pathway in rat polymorphonuclear assay (inhibition of 5-HETE formation)
T1 sequence (whole entry): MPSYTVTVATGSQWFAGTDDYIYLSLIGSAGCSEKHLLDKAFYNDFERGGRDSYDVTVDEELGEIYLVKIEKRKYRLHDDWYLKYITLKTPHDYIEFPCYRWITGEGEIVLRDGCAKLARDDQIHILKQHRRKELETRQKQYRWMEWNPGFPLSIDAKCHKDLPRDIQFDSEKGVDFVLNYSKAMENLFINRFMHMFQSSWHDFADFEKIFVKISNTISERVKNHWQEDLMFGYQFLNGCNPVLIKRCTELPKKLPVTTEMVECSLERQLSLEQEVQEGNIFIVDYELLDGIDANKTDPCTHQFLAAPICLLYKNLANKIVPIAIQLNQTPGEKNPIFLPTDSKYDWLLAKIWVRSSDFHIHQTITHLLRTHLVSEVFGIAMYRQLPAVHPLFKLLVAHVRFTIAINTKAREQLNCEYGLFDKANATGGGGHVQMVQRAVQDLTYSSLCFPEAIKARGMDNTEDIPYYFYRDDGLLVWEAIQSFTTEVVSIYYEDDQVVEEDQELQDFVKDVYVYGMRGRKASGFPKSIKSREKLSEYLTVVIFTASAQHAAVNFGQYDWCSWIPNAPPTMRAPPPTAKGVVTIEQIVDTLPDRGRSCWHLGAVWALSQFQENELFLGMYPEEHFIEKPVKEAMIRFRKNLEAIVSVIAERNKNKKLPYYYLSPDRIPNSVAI
Procedure, shortened: (§1)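 Rat polymorphonuclear leucocytes at 10^7 cells/mL in HBSS (Mg2+, Ca2+, 10 mM cysteine) were preincubated with compound, added in DMSO, for 10 min at 37 °C with shaking. Radiolabeled eicosanoids (5-HETE for the 5-LO pathway, TXB2 for the CO pathway) were separated by HPLC and detected with an in-line radioactivity detector. Results are given as percent change at 10 µM or 50 µM.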

[2] = molecular target: T1, Polyunsaturated fatty acid 5-lipoxygenase (Rattus norvegicus); assay: Inhibition of 5-lipoxygenase pathway in rat polymorphonuclear assay, by ability to inhibit formation of LTB4 AT 10 uM
[3] = molecular target: T2, Polyunsaturated fatty acid 5-lipoxygenase (Rattus norvegicus, UniProt P12527); assay: 5-lipoxygenase inhibitory activity against rat polymorphonuclear leucocytes from female wistar rat, by using 5-HETE.; procedure, shortened: as §1
T2 sequence (P12527 whole entry): T1 sequence (whole entry)

[4] = molecular target: T2, Polyunsaturated fatty acid 5-lipoxygenase; assay: 5-lipoxygenase inhibitory activity against rat polymorphonuclear leucocytes from female wistar rat, by using LTB4.
[5] = molecular target: T3, Cyclooxygenase (Rattus norvegicus, UniProt P35355+Q63921); assay: Prostaglandin G/H synthase Inhibitory activity against rat polymorphonuclear leucocytes from female wistar rat, by using PGE-2.
T3 sequence (P35355 whole entry): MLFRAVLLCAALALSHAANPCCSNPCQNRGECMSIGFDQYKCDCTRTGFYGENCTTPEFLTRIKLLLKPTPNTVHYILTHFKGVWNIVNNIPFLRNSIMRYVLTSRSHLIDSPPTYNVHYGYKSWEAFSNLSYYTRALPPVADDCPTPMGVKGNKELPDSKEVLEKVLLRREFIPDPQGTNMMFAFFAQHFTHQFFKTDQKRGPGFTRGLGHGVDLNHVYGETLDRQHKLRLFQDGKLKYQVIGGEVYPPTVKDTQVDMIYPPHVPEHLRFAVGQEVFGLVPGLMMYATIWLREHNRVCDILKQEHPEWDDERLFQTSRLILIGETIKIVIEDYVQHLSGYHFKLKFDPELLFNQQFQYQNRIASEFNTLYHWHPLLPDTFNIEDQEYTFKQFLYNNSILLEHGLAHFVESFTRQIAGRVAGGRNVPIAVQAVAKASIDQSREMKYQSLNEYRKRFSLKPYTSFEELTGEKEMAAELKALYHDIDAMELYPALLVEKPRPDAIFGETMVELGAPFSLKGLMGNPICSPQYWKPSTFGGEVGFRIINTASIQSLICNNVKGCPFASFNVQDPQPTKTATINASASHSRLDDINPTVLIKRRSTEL
T3 sequence (Q63921 whole entry): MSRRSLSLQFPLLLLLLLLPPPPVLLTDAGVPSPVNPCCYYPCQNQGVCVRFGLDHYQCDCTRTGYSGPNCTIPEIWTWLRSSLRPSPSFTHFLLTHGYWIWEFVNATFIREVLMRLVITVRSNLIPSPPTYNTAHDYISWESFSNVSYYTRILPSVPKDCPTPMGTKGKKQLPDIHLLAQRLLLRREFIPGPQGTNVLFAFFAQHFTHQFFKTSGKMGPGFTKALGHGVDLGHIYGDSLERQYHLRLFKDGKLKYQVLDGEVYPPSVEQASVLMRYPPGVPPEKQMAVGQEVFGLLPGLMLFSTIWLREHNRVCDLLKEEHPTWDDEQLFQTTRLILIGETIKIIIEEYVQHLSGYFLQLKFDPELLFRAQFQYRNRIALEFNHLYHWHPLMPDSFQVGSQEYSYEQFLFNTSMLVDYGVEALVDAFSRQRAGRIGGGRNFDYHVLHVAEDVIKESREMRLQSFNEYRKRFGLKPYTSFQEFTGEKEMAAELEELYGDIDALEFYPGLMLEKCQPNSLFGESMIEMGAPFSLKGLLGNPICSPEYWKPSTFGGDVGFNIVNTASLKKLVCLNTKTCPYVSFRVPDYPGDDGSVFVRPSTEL

[6] = molecular target: T3, Cyclooxygenase; assay: Prostaglandin G/H synthase Inhibitory activity against rat polymorphonuclear leucocytes from female wistar rat, by using TXB2.; procedure, shortened: as §1
[7] = system: Rattus norvegicus; assay: Antiinflammatory activity by rat Carrageenan edema assay at 50 mg/kg peroral administration (3h edema).; format: functional; conditions: route oral
Procedure, shortened: (§2)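 Groups of six male Sprague-Dawley rats (150-165 g) were dosed po in 0.5% methyl cellulose. One hour later, 0.1 mL of 1% carrageenan was injected subplantar into the right hind paw. Edema was taken as the 3 h paw volume minus the zero-time volume and expressed as percent change versus vehicle; screening dose was 50 mg/kg po.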

[8] = system: Rattus norvegicus; assay: Anti-inflammatory activity by rat carrageenan edema assay (3h edema).; format: functional; procedure, shortened: as §2
[9] = species: Rattus norvegicus; assay: Anti-inflammatory activity by rat adjuvant Arthritis assay (uninjected paw at day 16).
[10] = system: Rattus norvegicus; assay: Antiinflammatory activity by rat adjuvant arthritis assay at 30 mg/kg peroral administration (uninjected paw at day 16).; conditions: route oral

- Change [1]: -49%
- Change [2]: -43%
- IC50 [3]: 27 µM
- IC50 [4]: 14 µM
- IC50 [5]: > 50 µM
- IC50 [6]: 33 µM
SMILES: Cc1ccc(C(O)c2nc3c(cc2C)CCCCC3)cc1 (stereo not given)
- Change [7]: -58%
- ED50 [8]: 40 mg/kg
- ED50 [9]: 30 mg/kg
- Change [10]: -49%
